We go through 22 compounds from ChEMBL document CHEMBL1799953, “Backbone cyclic peptide inhibitors of protein kinase B (PKB/Akt)” (J Med Chem, 2011).

The inhibition is how much of the control response was suppressed. What is called IC50 is the midpoint of a concentration-inhibition curve.

Test [1] has as its target T1, RAC-alpha serine/threonine-protein kinase (Homo sapiens, UniProt P31749). In words: Inhibition of Akt using RPRTSSF peptide and [gamma32]ATP at 0.625 uM by cell-free radioactive assay relative to control.
Test [2] addresses T1, RAC-alpha serine/threonine-protein kinase. In words: Inhibition of Akt using RPRTSSF peptide and [gamma32]ATP by cell-free radioactive assay. The procedure, abridged: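 Same reaction: HisΔPHPKBEEEFlag (0.005 units), 50 mM Hepes pH 7.4, 0.1 mM EGTA, 0.1% 2-mercaptoethanol, 10 mM magnesium acetate, 3 μM RPRTSSF, 10 μM [γ32P]ATP. Peptide stock concentration determined by UV spectrophotometry; reference peptide run in every assay.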

Test [3] shares this target. In words: Inhibition of Akt using RPRTSSF peptide and [gamma32]ATP at 5 uM by cell-free radioactive assay relative to control. In outline:
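Cell-free 32P kinase assay: HisΔPHPKBEEEFlag (0.005 units, one-step Ni-NTA partial purification), 50 mM Hepes pH 7.4, 0.1 mM EGTA, 0.1% 2-mercaptoethanol, 10 mM magnesium acetate, 3 μM RPRTSSF substrate, 10 μM [γ32P]ATP (1 μCi/well). Inhibitor at 5 μM. Activity loss expressed as percent of uninhibited reaction.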

*1 amine or outer side, *2 acyl side, *3 side chain or, on linkers, in order; H or OH if unused. Where a SMILES comes first, the peptide text is derived from it. Bridges are numbered along the chain shown (N, C = ends). [ ]: non-standard residue; d: D form. N(6-aminohexyl)Gly = O=C(CN(CCCCCCN[*:3])[*:1])[*:2]; NGly(3-aminopropyl) = O=C(CN(CCCN[*:3])[*:1])[*:2]; N(2-Aminoethyl)Gly = O=C(CN(CCN[*:3])[*:1])[*:2]; Gly(N-(CH2)6NH2) = NCCCCCCNCC(=O)O; Gly(N-2-aminoethyl) = NCCNCC(=O)O; Gly(N(CH2)3NH2) = NCCCNCC(=O)O; hLeu = CC(C)CC[C@H](N)C(=O)O; Nva = CCC[C@H](N)C(=O)O; Dap = NC[C@H](N)C(=O)O; CO = O=C([*:1])[*:2]; Nlys = NCCCCNCC(=O)O

T1 sequence (P31749 whole entry): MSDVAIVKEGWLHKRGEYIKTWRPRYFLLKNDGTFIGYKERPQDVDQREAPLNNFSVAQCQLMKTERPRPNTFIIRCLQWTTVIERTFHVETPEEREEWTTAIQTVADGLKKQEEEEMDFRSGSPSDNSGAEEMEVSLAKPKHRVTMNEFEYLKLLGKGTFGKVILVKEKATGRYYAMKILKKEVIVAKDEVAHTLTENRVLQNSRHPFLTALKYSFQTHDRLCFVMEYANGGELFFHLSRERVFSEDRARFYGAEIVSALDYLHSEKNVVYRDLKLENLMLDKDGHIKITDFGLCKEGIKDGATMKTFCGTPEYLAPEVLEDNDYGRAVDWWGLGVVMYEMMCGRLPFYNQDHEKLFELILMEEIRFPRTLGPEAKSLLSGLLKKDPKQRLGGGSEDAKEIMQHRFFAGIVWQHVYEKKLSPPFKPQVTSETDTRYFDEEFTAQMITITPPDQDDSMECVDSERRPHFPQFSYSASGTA

On to `CCC[C@H](NC(=O)[C@H](CCCNC(=N)N)NC(=O)CN(CCCCN)C(=O)[C@@H](N)CCCNC(=N)N)C(=O)N[C@@H](Cc1ccc(O)cc1)C(=O)N[C@@H](CN)C(=O)N[C@@H](CCC(C)C)C(=O)N(CCN)CC(N)=O` (H-R[Nlys]R[Nva]Y[Dap][hLeu][Gly(N-2-aminoethyl)]-NH2), for which the inhibition in test [1] came to 84%.

`CCC[C@H](NC(=O)[C@H](CCCNC(=N)N)NC(=O)CN(CCCCN)C(=O)[C@@H](N)CCCNC(=N)N)C(=O)N[C@@H](Cc1ccc(O)cc1)C(=O)N[C@@H](CN)C(=O)N[C@@H](CCC(C)C)C(=O)N(CCCN)CC(N)=O` (H-R[Nlys]R[Nva]Y[Dap][hLeu][Gly(N(CH2)3NH2)]-NH2): the inhibition in test [1] stood at 91%. For the same compound, in test [2], the IC50 is 150 nM.

For the compound `CCC[C@@H]1NC(=O)[C@H](CCCNC(=N)N)NC(=O)CNCCCCCCNC(=O)NCCN(CC(N)=O)C(=O)[C@H](CCC(C)C)NC(=O)[C@H](CN)NC(=O)[C@H](Cc2ccc(O)cc2)NC1=O` (H-[N(6-aminohexyl)Gly]R[Nva]Y[Dap][hLeu][N(2-Aminoethyl)Gly]-NH2; linker 1-7 via CO), the inhibition in test [1] is 26%.

In the case of `CCC[C@H](NC(=O)[C@H](CCCNC(=N)N)NC(=O)CN(CCCN)C(=O)[C@@H](N)CCCNC(=N)N)C(=O)N[C@@H](Cc1ccc(O)cc1)C(=O)N[C@@H](CN)C(=O)N[C@@H](CCC(C)C)C(=O)N(CCN)CC(N)=O` (H-R[Gly(N(CH2)3NH2)]R[Nva]Y[Dap][hLeu][Gly(N-2-aminoethyl)]-NH2), the inhibition in test [1] amounted to 76%.

On to `CCC[C@H](NC(=O)[C@H](CCCNC(=N)N)NC(=O)CN(CCN)C(=O)[C@@H](N)CCCNC(=N)N)C(=O)N[C@@H](Cc1ccc(O)cc1)C(=O)N[C@@H](CN)C(=O)N[C@@H](CCC(C)C)C(=O)N(CCCCN)CC(N)=O` (H-R[Gly(N-2-aminoethyl)]R[Nva]Y[Dap][hLeu][Nlys]-NH2), for which the inhibition in test [1] worked out at 84%.

Consider `CCC[C@H](NC(=O)[C@H](CCCNC(=N)N)NC(=O)CN(CCN)C(=O)[C@@H](N)CCCNC(=N)N)C(=O)N[C@@H](Cc1ccc(O)cc1)C(=O)N[C@@H](CN)C(=O)N[C@@H](CCC(C)C)C(=O)N(CCN)CC(N)=O` (H-R[Gly(N-2-aminoethyl)]R[Nva]Y[Dap][hLeu][Gly(N-2-aminoethyl)]-NH2), for which the inhibition in test [1] was found to be 57%.

For the compound `CCC[C@H](NC(=O)[C@H](CCCNC(=N)N)NC(=O)CN(CCCCCCN)C(=O)[C@@H](N)CCCNC(=N)N)C(=O)N[C@@H](Cc1ccc(O)cc1)C(=O)N[C@@H](CN)C(=O)N[C@@H](CCC(C)C)C(=O)N(CCCN)CC(N)=O` (H-R[Gly(N-(CH2)6NH2)]R[Nva]Y[Dap][hLeu][Gly(N(CH2)3NH2)]-NH2), the inhibition in test [1] is 87%. The IC50 in test [2] worked out at 110 nM.

On to `CCC[C@H](NC(=O)[C@H](CCCNC(=N)N)NC(=O)CN(CCN)C(=O)[C@@H](N)CCCNC(=N)N)C(=O)N[C@@H](Cc1ccc(O)cc1)C(=O)N[C@@H](CN)C(=O)N[C@@H](CCC(C)C)C(=O)N(CCCCCCN)CC(N)=O` (H-R[Gly(N-2-aminoethyl)]R[Nva]Y[Dap][hLeu][Gly(N-(CH2)6NH2)]-NH2), for which the inhibition in test [1] worked out at 42%.

For `CCC[C@H](NC(=O)[C@H](CCCNC(=N)N)NC(=O)CN(CCCCN)C(=O)[C@@H](N)CCCNC(=N)N)C(=O)N[C@@H](Cc1ccc(O)cc1)C(=O)N[C@@H](CN)C(=O)N[C@@H](CCC(C)C)C(=O)N(CCCCCCN)CC(N)=O` (H-R[Nlys]R[Nva]Y[Dap][hLeu][Gly(N-(CH2)6NH2)]-NH2), the inhibition in test [1] amounted to 60%.

Regarding `CCC[C@@H]1NC(=O)[C@H](CCCNC(=N)N)NC(=O)CNCCCNC(=O)NCCN(CC(N)=O)C(=O)[C@H](CCC(C)C)NC(=O)[C@H](CN)NC(=O)[C@H](Cc2ccc(O)cc2)NC1=O` (H-[NGly(3-aminopropyl)]R[Nva]Y[Dap][hLeu][N(2-Aminoethyl)Gly]-NH2; linker 1-7 via CO), in test [1], the inhibition came to 84%. Also, the IC50 in test [2] came to 240 nM.

As to `CCC[C@H](NC(=O)[C@H](CCCNC(=N)N)NC(=O)CN(CCCCCCN)C(=O)[C@@H](N)CCCNC(=N)N)C(=O)N[C@@H](Cc1ccc(O)cc1)C(=O)N[C@@H](CN)C(=O)N[C@@H](CCC(C)C)C(=O)N(CCN)CC(N)=O` (H-R[Gly(N-(CH2)6NH2)]R[Nva]Y[Dap][hLeu][Gly(N-2-aminoethyl)]-NH2), the inhibition in test [1] was determined as 83%.

As to `CCC[C@@H]1NC(=O)[C@H](CCCNC(=N)N)NC(=O)CN(C(=O)[C@@H](N)CCCNC(=N)N)CCNC(=O)NCCCCCCN(CC(N)=O)C(=O)[C@H](CCC(C)C)NC(=O)[C@H](CN)NC(=O)[C@H](Cc2ccc(O)cc2)NC1=O` (H-R[N(2-Aminoethyl)Gly]R[Nva]Y[Dap][hLeu][N(6-aminohexyl)Gly]-NH2; linker 2-8 via CO), the inhibition in test [3] was 100%. The IC50 in test [2] is 290 nM.

As for `CCC[C@H](NC(=O)[C@H](CCCNC(=N)N)NC(=O)CN(CCCN)C(=O)[C@@H](N)CCCNC(=N)N)C(=O)N[C@@H](Cc1ccc(O)cc1)C(=O)N[C@@H](CN)C(=O)N[C@@H](CCC(C)C)C(=O)N(CCCCN)CC(N)=O` (H-R[Gly(N(CH2)3NH2)]R[Nva]Y[Dap][hLeu][Nlys]-NH2), in test [1], the inhibition worked out at 96%. Further, in test [2], the IC50 stood at 128 nM.

With `CCC[C@H](NC(=O)[C@H](CCCNC(=N)N)NC(=O)CN(CCCCCCN)C(=O)[C@@H](N)CCCNC(=N)N)C(=O)N[C@@H](Cc1ccc(O)cc1)C(=O)N[C@@H](CN)C(=O)N[C@@H](CCC(C)C)C(=O)N(CCCCN)CC(N)=O` (H-R[Gly(N-(CH2)6NH2)]R[Nva]Y[Dap][hLeu][Nlys]-NH2), in test [1], the inhibition came to 88%.

`CCC[C@H](NC(=O)[C@H](CCCNC(=N)N)NC(=O)CN(CCCCN)C(=O)[C@@H](N)CCCNC(=N)N)C(=O)N[C@@H](Cc1ccc(O)cc1)C(=O)N[C@@H](CN)C(=O)N[C@@H](CCC(C)C)C(=O)N(CCCCN)CC(N)=O` (H-R[Nlys]R[Nva]Y[Dap][hLeu][Nlys]-NH2): the inhibition in test [1] came to 91%. In addition, the IC50 in test [2] was 130 nM.

On to `CCC[C@H](NC(=O)[C@H](CCCNC(=N)N)NC(=O)CN(CCN)C(=O)[C@@H](N)CCCNC(=N)N)C(=O)N[C@@H](Cc1ccc(O)cc1)C(=O)N[C@@H](CN)C(=O)N[C@@H](CCC(C)C)C(=O)N(CCCN)CC(N)=O` (H-R[Gly(N-2-aminoethyl)]R[Nva]Y[Dap][hLeu][Gly(N(CH2)3NH2)]-NH2), for which the inhibition in test [1] came to 76%.

With `CCC[C@H](NC(=O)[C@H](CCCNC(=N)N)NC(=O)CN(CCCN)C(=O)[C@@H](N)CCCNC(=N)N)C(=O)N[C@@H](Cc1ccc(O)cc1)C(=O)N[C@@H](CN)C(=O)N[C@@H](CCC(C)C)C(=O)N(CCCN)CC(N)=O` (H-R[Gly(N(CH2)3NH2)]R[Nva]Y[Dap][hLeu][Gly(N(CH2)3NH2)]-NH2), the inhibition in test [1] came to 90%. Besides, the IC50 in test [2] stood at 130 nM.

For the compound `CCC[C@@H]1NC(=O)[C@H](CCCNC(=N)N)NC(=O)CNCCNC(=O)NCCN(CC(N)=O)C(=O)[C@H](CCC(C)C)NC(=O)[C@H](CN)NC(=O)[C@H](Cc2ccc(O)cc2)NC1=O` (H-[N(2-Aminoethyl)Gly]R[Nva]Y[Dap][hLeu][N(2-Aminoethyl)Gly]-NH2; linker 1-7 via CO), in test [1], the inhibition was 64%. For the same compound, in test [2], the IC50 was 390 nM.

Regarding `CCC[C@H](NC(=O)[C@H](CCCNC(=N)N)NC(=O)CN(CCCCCCN)C(=O)[C@@H](N)CCCNC(=N)N)C(=O)N[C@@H](Cc1ccc(O)cc1)C(=O)N[C@@H](CN)C(=O)N[C@@H](CCC(C)C)C(=O)N(CCCCCCN)CC(N)=O` (H-R[Gly(N-(CH2)6NH2)]R[Nva]Y[Dap][hLeu][Gly(N-(CH2)6NH2)]-NH2), the inhibition in test [1] is 57%.

`CCC[C@H](NC(=O)[C@H](CCCNC(=N)N)NC(=O)[C@@H]1CCCN1C(=O)[C@@H](N)CCCNC(=N)N)C(=O)N[C@@H](Cc1ccc(O)cc1)C(=O)N[C@@H](CN)C(=O)N[C@@H](CCC(C)C)C(N)=O`: in test [1], the inhibition turned out to be 36%.

Consider `CCC[C@@H]1NC(=O)[C@H](CCCNC(=N)N)NC(=O)CNCCCCNC(=O)NCCN(CC(N)=O)C(=O)[C@H](CCC(C)C)NC(=O)[C@H](CN)NC(=O)[C@H](Cc2ccc(O)cc2)NC1=O` (H-[Nlys]R[Nva]Y[Dap][hLeu][N(2-Aminoethyl)Gly]-NH2; linker 1-7 via CO), for which the inhibition in test [1] was 32%.

As for `CCC[C@H](NC(=O)[C@H](CCCNC(=N)N)NC(=O)CN(CCCN)C(=O)[C@@H](N)CCCNC(=N)N)C(=O)N[C@@H](Cc1ccc(O)cc1)C(=O)N[C@@H](CN)C(=O)N[C@@H](CCC(C)C)C(=O)N(CCCCCCN)CC(N)=O` (H-R[Gly(N(CH2)3NH2)]R[Nva]Y[Dap][hLeu][Gly(N-(CH2)6NH2)]-NH2), the inhibition in test [1] came to 51%.
